# From ChEMBL document CHEMBL3860041, “Synthesis, biological evaluation and molecular modeling study of some new methoxylated 2-benzylthio-quinazoline-4(3H)-ones as nonclassical antifolates” (Bioorg Med Chem Lett, 2016)
# Tests used:
# Type in all cases: functional
# [1] = Growth inhibition of human K562 cells at 10 uM after 48 hrs by SRB assay relative to control; conditions: K562, 48 h, read-out: GI
# Outline: (§1)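 NCI 60-cell-line panel, nine tumor subpanels; compounds tested at a single dose of 10 μM in the primary screen.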
# [2] = Growth inhibition of human MOLT4 cells at 10 uM after 48 hrs by SRB assay relative to control; conditions: MOLT-4, 48 h, read-out: GI; outline: as §1
# [3] = Growth inhibition of human A549 cells at 10 uM after 48 hrs by SRB assay relative to control; conditions: A549, 48 h, read-out: GI; outline: as §1
# [4] = Growth inhibition of human HOP62 cells at 10 uM after 48 hrs by SRB assay relative to control; conditions: HOP-62, 48 h, read-out: GI; outline: as §1
# [5] = Growth inhibition of human HOP92 cells at 10 uM after 48 hrs by SRB assay relative to control; conditions: HOP-92, 48 h, read-out: GI; outline: as §1
# [6] = Growth inhibition of human NCI-H23 cells at 10 uM after 48 hrs by SRB assay relative to control; conditions: NCI-H23, 48 h, read-out: GI; outline: as §1
# [7] = Growth inhibition of human NCI-H460 cells at 10 uM after 48 hrs by SRB assay relative to control; conditions: NCI-H460, 48 h, read-out: GI; outline: as §1
# [8] = Growth inhibition of human HCT116 cells at 10 uM after 48 hrs by SRB assay relative to control; conditions: HCT-116, 48 h, read-out: GI; outline: as §1
# [9] = Growth inhibition of human HT-29 cells at 10 uM after 48 hrs by SRB assay relative to control; conditions: HT-29, 48 h, read-out: GI; outline: as §1
# [10] = Growth inhibition of human SF539 cells at 10 uM after 48 hrs by SRB assay relative to control; conditions: SF-539, 48 h, read-out: GI; outline: as §1
# [11] = Growth inhibition of human U251 cells at 10 uM after 48 hrs by SRB assay relative to control; conditions: U-251, 48 h, read-out: GI
# Outline: (§2)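 Primary screen across the full NCI 60 human tumour cell line panel, which covers nine tumour subpanels. A single dose of 10 μM was applied to each line, and growth was recorded for each cell line.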
# [12] = Growth inhibition of human LOXIMVI cells at 10 uM after 48 hrs by SRB assay relative to control; conditions: LOX IMVI, read-out: GI; outline: as §1
# [13] = Growth inhibition of human SK-MEL-2 cells at 10 uM after 48 hrs by SRB assay relative to control; conditions: SK-MEL-2, 48 h, read-out: GI; outline: as §2
# [14] = Growth inhibition of human SK-MEL-28 cells at 10 uM after 48 hrs by SRB assay relative to control; conditions: SK-MEL-28, 48 h, read-out: GI; outline: as §2
# [15] = Growth inhibition of human UACC62 cells at 10 uM after 48 hrs by SRB assay relative to control; conditions: UACC-62, 48 h, read-out: GI; outline: as §2
# [16] = Growth inhibition of human OVCAR5 cells at 10 uM after 48 hrs by SRB assay relative to control; conditions: OVCAR-5, 48 h, read-out: GI; outline: as §1
# [17] = Growth inhibition of human OVCAR8 cells at 10 uM after 48 hrs by SRB assay relative to control; conditions: OVCAR-8, 48 h, read-out: GI; outline: as §1
# [18] = Growth inhibition of human NCI/ADR-RES cells at 10 uM after 48 hrs by SRB assay relative to control; conditions: read-out: GI; outline: as §1
# [19] = Growth inhibition of human 786-0 cells at 10 uM after 48 hrs by SRB assay relative to control; conditions: 786-0, 48 h, read-out: GI; outline: as §1
# [20] = Growth inhibition of human Caki1 cells at 10 uM after 48 hrs by SRB assay relative to control; conditions: CAKI-1, 48 h, read-out: GI; outline: as §1
# [21] = Growth inhibition of human RXF393 cells at 10 uM after 48 hrs by SRB assay relative to control; conditions: RXF 393, 48 h, read-out: GI; outline: as §1
# [22] = Growth inhibition of human SN12C cells at 10 uM after 48 hrs by SRB assay relative to control; conditions: read-out: GI; outline: as §2
# [23] = Growth inhibition of human UO31 cells at 10 uM after 48 hrs by SRB assay relative to control; conditions: UO-31, 48 h, read-out: GI; outline: as §2
# [24] = Growth inhibition of human MDA-MB-231 cells at 10 uM after 48 hrs by SRB assay relative to control; conditions: MDA-MB-231, 48 h, read-out: GI; outline: as §1
# [25] = Growth inhibition of human Hs 578T cells at 10 uM after 48 hrs by SRB assay relative to control; conditions: read-out: GI; outline: as §1
# [26] = Growth inhibition of human BT549 cells at 10 uM after 48 hrs by SRB assay relative to control; conditions: BT-549, 48 h, read-out: GI; outline: as §1
# [27] = Growth inhibition of human T47D cells at 10 uM after 48 hrs by SRB assay relative to control; conditions: read-out: GI; outline: as §2
# [28] = system: Cancer cell lines; assay: Potency index, ratio of 5-fluorouracil GI50 to compound GI50 for human prostate cancer cells
# Outline: (§3)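 GI50 for each cell line came from NCI panel testing over a 5-log dose range, with 5-fluorouracil tested alongside as the reference drug. The index relates the 5-fluorouracil GI50 to the compound GI50 within each tumour subpanel.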
# [29] = system: Cancer cell lines; assay: Potency index, ratio of 5-fluorouracil GI50 to compound GI50 for human renal cancer cells; outline: as §3
# [30] = system: Cancer cell lines; assay: Potency index, ratio of 5-fluorouracil GI50 to compound GI50 for human non-small cell lung cancer cells; outline: as §3
# [31] = Growth inhibition of human non-small cell lung cancer cells after 48 hrs by SRB assay; conditions: Cancer cell lines
# Outline: (§4)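 Follow-up NCI panel testing over a 5-log dose range for each cell line. GI50, TGI and LC50 were monitored, with 5-fluorouracil run as the positive control. Values are grouped by tumour subpanel.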
# [32] = Growth inhibition of human colon cancer cells after 48 hrs by SRB assay; conditions: Cancer cell lines; outline: as §4
# [33] = Growth inhibition of human melanoma cells after 48 hrs by SRB assay; conditions: Melanoma cell; outline: as §4
# [34] = Growth inhibition of human ovarian cancer cells after 48 hrs by SRB assay; conditions: Cancer cell lines; outline: as §4
# [35] = Growth inhibition of human renal cancer cells after 48 hrs by SRB assay; conditions: Cancer cell lines; outline: as §4
# [36] = Growth inhibition of human breast cancer cells after 48 hrs by SRB assay; conditions: Cancer cell lines; outline: as §4
smiles,measurement,setting,value
COc1ccccc1-n1c(SCc2cc(OC)c(OC)c(OC)c2)nc2ccc(Cl)cc2c1=O,inhibition of growth at 10 µM,[1],87.3%
same,inhibition of growth at 10 µM,[2],84.7%
same,inhibition of growth at 10 µM,[3],68.9%
same,inhibition of growth at 10 µM,[4],48.2%
same,inhibition of growth at 10 µM,[5],57.1%
same,inhibition of growth at 10 µM,[6],63.9%
same,inhibition of growth at 10 µM,[7],89.2%
same,inhibition of growth at 10 µM,[8],78.9%
same,inhibition of growth at 10 µM,[9],92.3%
same,inhibition of growth at 10 µM,[10],35.5%
same,inhibition of growth at 10 µM,[11],74.5%
same,inhibition of growth at 10 µM,[12],66.8%
same,inhibition of growth at 10 µM,[13],< 10%
same,inhibition of growth at 10 µM,[14],50.7%
same,inhibition of growth at 10 µM,[15],65.7%
same,inhibition of growth at 10 µM,[16],46.7%
same,inhibition of growth at 10 µM,[17],44.7%
same,inhibition of growth at 10 µM,[18],79.8%
same,inhibition of growth at 10 µM,[19],49%
same,inhibition of growth at 10 µM,[20],57.4%
same,inhibition of growth at 10 µM,[21],38.5%
same,inhibition of growth at 10 µM,[22],29.7%
same,inhibition of growth at 10 µM,[23],57.4%
same,inhibition of growth at 10 µM,[24],44.3%
same,inhibition of growth at 10 µM,[25],60.4%
same,inhibition of growth at 10 µM,[26],60.5%
same,inhibition of growth at 10 µM,[27],56.1%
same,RatioGI50,[28],2 - 10
same,RatioGI50,[29],2 - 10
same,RatioGI50,[30],2 - 10
same,GI50,[31],5.8 µM
same,LC50 (concentration killing 50% of cells),[31],> 100 µM
same,TGI,[31],> 100 µM
same,GI50,[32],3.1 µM
same,LC50,[32],> 100 µM
same,TGI,[32],> 100 µM
same,GI50,[33],4.2 µM
same,LC50,[33],> 100 µM
same,TGI,[33],91.7 µM
same,GI50,[34],6.7 µM
same,LC50 (50% lethal concentration),[34],> 100 µM
same,TGI,[34],87.9 µM
same,GI50,[35],10.6 µM
same,LC50,[35],> 100 µM
same,TGI,[35],93.5 µM
same,GI50,[36],3.5 µM
same,LC50,[36],> 100 µM
same,TGI,[36],84.8 µM
